Among the data in ChEMBL document CHEMBL4513216, “Probing the Open Global Health Chemical Diversity Library for Multistage-Active Starting Points for Next-Generation Antimalarials” (ACS Infect Dis, 2020) are cytotoxicity values, retold here.

Each structure is given as a SMILES string.

A short description of the data set: Toxicity liver stage against HepG2, at 10uM. Format: cell-based. The arrangement: test concentration 10 uM, cell line HepG2-A16-CD81EGFP. The following applies: human, HepG2-A16-CD81EGFP cells; read-out: INHIBITION
In short, it runs like this:
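Uninfected HepG2-A16-CD81EGFP cells, 3 × 10^3 per well, 1536-well, plated on prespotted compound at 10 μM final, parasite-free screening media added to match infected plates; puromycin 10 μM positive, DMSO 0.5% negative; run in parallel with 48 h PbLuc assay at 37 °C, 5% CO2; viability by CellTiter-Glo luminescence, normalized to controls.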
In the case of `Cc1sc(N)nc1-c1ccc(Cl)cc1`, the cytotoxicity at 10 µM was -2.75%.

Regarding `COC(=O)N1CCN2C[C@H](CO)[C@@H](c3ccccc3)[C@H]2C1`, the cytotoxicity at 10 µM was 6.12%.

Take `CCCc1cc(=O)[nH]c2nnc(SCC(=O)OCC)n12`: the cytotoxicity at 10 µM came to 10.8%.

In the case of `O=C(NCC(Cc1cccc(F)c1)n1cccc1)C1CC1` (stereo not given), the cytotoxicity at 10 µM was 1.22%.

For `CSCC(C)(O)CNC(=O)Nc1cc(C)cc(C)c1` (stereo not given), the cytotoxicity at 10 µM is -3.24%.

Turning to `O=C(c1nnn(-c2ccccc2)n1)N(CCO)CCO`, the cytotoxicity at 10 µM was -1.48%.

As to `c1ccc(COC[C@@]23CCC[C@@H]2CN(Cc2ccccn2)C3)nc1`, the cytotoxicity at 10 µM turned out to be 1.39%.

Take `CC(=O)N1CCCC2(CN(Cc3ccncc3)CCO2)C1` (stereo not given): the cytotoxicity at 10 µM worked out at 7.22%.

Consider `Cn1cc(C(=O)N[C@H]2CN(S(C)(=O)=O)[C@@H]3CCCO[C@H]23)cn1`, for which the cytotoxicity at 10 µM is -16%.

On to `c1nc(N2CCOCC2)nc2c1COCC21CCN(CC2CC2)C1` (stereo not given), for which the cytotoxicity at 10 µM amounted to 9.69%.

As to `CCOc1ccc(CNCCCn2ccnc2)cc1OC`, the cytotoxicity at 10 µM was -4.78%.

With `NC(=O)c1ccc2c(c1)nc1n2CCN(Cc2ccco2)C1`, the cytotoxicity at 10 µM was -11.3%.

As to `Cc1nn(CCC(=O)NC2CCS(=O)(=O)C2)c(C)c1Br` (stereo not given), the cytotoxicity at 10 µM is 0.549%.

As for `O=C(NCCCN1CCOCC1)c1ccn(COc2ccccc2)n1`, the cytotoxicity at 10 µM was 5.5%.

`CCOc1ccc(N2CCCN=C2NC(=O)c2ccc(OC)cc2)cc1`: the cytotoxicity at 10 µM was 6.03%.

Consider `CCn1cc(CNc2ccc(F)c(F)c2)cn1`, for which the cytotoxicity at 10 µM was -0.0638%.

For `CN1CCN(c2ncccn2)CC1C(N)=O` (stereo not given), the cytotoxicity at 10 µM is 15.4%.

`CC(C)Nc1n[nH]c2nc(C3CCN(C(=O)c4ccccn4)C3)ccc12` (stereo not given): the cytotoxicity at 10 µM stood at 17%.

With `CN1CCCC(Cc2nccnc2Cl)CC1` (stereo not given), the cytotoxicity at 10 µM was found to be 0.368%.

Regarding `CC(C)N1CCC(c2cccc(C(=O)N(C)C)n2)CC1`, the cytotoxicity at 10 µM turned out to be 9.23%.

With `NC(=O)C1(c2cnccn2)CCCN1Cc1ccc(Cl)cc1` (stereo not given), the cytotoxicity at 10 µM was -0.085%.

For `CNC(=O)CCc1cc(C)nc(C2CCCN2)n1` (stereo not given), the cytotoxicity at 10 µM worked out at 1.77%.

Take `CCC(O)(CNCc1ccncc1)c1ccc(Br)cc1` (stereo not given): the cytotoxicity at 10 µM is -8.64%.

Regarding `CC(C)c1nnc(CN2CCCc3ccc(S(N)(=O)=O)cc32)o1`, the cytotoxicity at 10 µM is -1.08%.

Consider `CN(CC(=O)NCC1CCCCC1)S(=O)(=O)c1cccnc1`, for which the cytotoxicity at 10 µM came out at 3.82%.

With `CCOCCC(=O)NC(Cc1ccc(C)cc1)c1ccccn1` (stereo not given), the cytotoxicity at 10 µM was -1.55%.

For the compound `Cc1ccc(CNC(=O)N2CCN(S(C)(=O)=O)CC2)n1C`, the cytotoxicity at 10 µM came out at 2.22%.

On to `COC(=O)c1cc(NCC(=O)NC(N)=O)cc(C(F)(F)F)c1`, for which the cytotoxicity at 10 µM was -1.06%.

On to `CCC(C)(CC(=O)OC)NC(=O)c1cccc(F)c1F` (stereo not given), for which the cytotoxicity at 10 µM is -4.13%.

`CCc1nc(CN2CCCC(N(C)CCn3cncn3)C2)no1` (stereo not given): the cytotoxicity at 10 µM was -6.5%.

In the case of `O=C(NCc1ccccc1CN1CCCCC1)Nc1nncs1`, the cytotoxicity at 10 µM came out at 0.513%.

Consider `COc1cc(NC(=O)N(C)Cc2ccc(Br)o2)ncn1`, for which the cytotoxicity at 10 µM is -4.12%.

For `CC(CO)NC(=O)Nc1ccc(COC2CCCC2)cc1` (stereo not given), the cytotoxicity at 10 µM was -7.41%.

Regarding `COc1cc(NC(=O)c2ccc(C)cc2C)c(C(=O)N(C)C)cc1OC`, the cytotoxicity at 10 µM is -0.414%.

For the compound `CSCC(CCO)NC(=O)Nc1ccc(C)cc1C` (stereo not given), the cytotoxicity at 10 µM stood at 1.82%.

For `COc1ccnc(NC(=O)c2ccsc2)c1`, the cytotoxicity at 10 µM is -0.747%.

Consider `O=C(c1cnccn1)N1CCN(c2ccnc3ccsc23)CC1`, for which the cytotoxicity at 10 µM worked out at 12.6%.

In the case of `Cc1cccc(C)c1OCCNC(=O)C[S+]([O-])C1CCCC1` (stereo not given), the cytotoxicity at 10 µM was -136%.

For the compound `CC(=O)N(c1ccc(F)cc1)c1nc(CN2CCCC2C(C)C)cs1` (stereo not given), the cytotoxicity at 10 µM is -12.2%.

`CC(C)c1nc(/C=C/c2ccc(O)c(Cl)c2)ncc1C(=O)O`: the cytotoxicity at 10 µM was -1.7%.

Consider `CNS(=O)(=O)CC(=O)NC(C)Cc1cccc(Cl)c1` (stereo not given), for which the cytotoxicity at 10 µM was -8.15%.

Take `O=C1CCCN1c1cccc(CNCc2nc(-c3ccco3)no2)c1`: the cytotoxicity at 10 µM worked out at 0.379%.

With `COc1ccc(CCn2cnc(C#N)n2)cc1`, the cytotoxicity at 10 µM amounted to 0.866%.

On to `CC(O)CN1CCC(CN(C)Cc2cccc(C#N)c2)CC1` (stereo not given), for which the cytotoxicity at 10 µM was -1.3%.

Regarding `CNS(=O)(=O)c1csc(C(=O)N(C)Cc2ccccc2C)c1`, the cytotoxicity at 10 µM amounted to 6.78%.

Regarding `CC(CC1CC1)NCCCN1CCCN(C)CC1` (stereo not given), the cytotoxicity at 10 µM is 31.7%.

For the compound `Cc1ccc(S(C)(=O)=O)cc1C(=O)NS(C)(=O)=O`, the cytotoxicity at 10 µM was -11.4%.

For the compound `O=C(Cn1cc(-c2ccccc2)cn1)N1CCNC1=O`, the cytotoxicity at 10 µM was 6.74%.

Consider `O=C1C(Nc2ccc3nccnc3n2)CCN1c1ccccc1F` (stereo not given), for which the cytotoxicity at 10 µM is -10%.

In the case of `O=C1CC(Nc2ccc3nccnc3n2)CN1c1ccccc1` (stereo not given), the cytotoxicity at 10 µM is -7.76%.

With `CC(C)(C)c1ncc(CNCC2CCCn3ccnc32)s1` (stereo not given), the cytotoxicity at 10 µM was -6.76%.

With `CCc1nc(NS(=O)(=O)c2cc(C)ccc2F)no1`, the cytotoxicity at 10 µM is -4.71%.

As for `CC(C)CNC(=O)NC(=O)CNc1ccccc1SCC(C)C#N` (stereo not given), the cytotoxicity at 10 µM is -8.05%.

For `OCC1CCCN1c1cc(NCCc2c[nH]c3ccccc23)ncn1` (stereo not given), the cytotoxicity at 10 µM is -7.06%.

Consider `NC(=O)c1cc(NC(=O)N2CCCCCC2)ccc1F`, for which the cytotoxicity at 10 µM worked out at 0.692%.

With `COc1cc(-c2cc(OC)c(OC)c(OC)c2)ncn1`, the cytotoxicity at 10 µM was -2.31%.

Take `CC(C)Nc1nc2c(s1)C(=O)CN(C(=O)NCCc1ccccc1)C2`: the cytotoxicity at 10 µM was -5.55%.

Take `Cc1ccc([C@@H]2CN(C(=O)c3cc(C)no3)C[C@H]2NC(=O)C2CC2)cc1`: the cytotoxicity at 10 µM is -1.82%.

For `CCS(=O)(=O)c1ncc(CN(C)C)n1Cc1ccccc1`, the cytotoxicity at 10 µM was found to be 1.73%.

For `CCn1ccnc1CN1CCCn2nc(CNC(=O)C3CCC3)cc2C1`, the cytotoxicity at 10 µM is -7.79%.

For the compound `COCc1cn(CC2CCN(Cc3nc(C)c[nH]3)CC2)nn1`, the cytotoxicity at 10 µM worked out at 0.622%.

`CCCc1cc(NCCCC2CCOC2)n2nccc2n1` (stereo not given): the cytotoxicity at 10 µM is -0.247%.

With `CCc1nnc(CN(C)Cc2nc(-c3ccccc3Cl)oc2C)o1`, the cytotoxicity at 10 µM was -7.43%.

As for `CC(C)N1CCCC2(CCN(c3nccc(C(F)(F)F)n3)C2)C1=O` (stereo not given), the cytotoxicity at 10 µM is 11.4%.

As to `O=C(CCCN1CCCCC1)N1CCC(c2nnc[nH]2)CC1`, the cytotoxicity at 10 µM was -7.92%.

In the case of `COCCN(Cc1cccs1)C(=O)c1ccc(=O)n(C)c1`, the cytotoxicity at 10 µM is -4.78%.

As to `COc1ccc2[nH]c(CNc3cc(C4CCNCC4)nc(C)n3)cc2c1`, the cytotoxicity at 10 µM is -13.4%.

For the compound `Cc1[nH]c2c(F)cccc2c1CC(=O)NCc1csc(N(C)C)n1`, the cytotoxicity at 10 µM was -1.43%.

As for `COc1cccc(CNC2CCSC2)c1OC` (stereo not given), the cytotoxicity at 10 µM came to 2.25%.

As for `Cn1ccnc1SCCNc1cc(N2CCOCC2)ncn1`, the cytotoxicity at 10 µM was found to be 4.91%.

For the compound `CN(Cc1n[nH]c2c1CCC2)C(=O)c1cc(-c2cccn2C)n[nH]1`, the cytotoxicity at 10 µM was 5.12%.

`CCOc1ccccc1OCCN(C)Cc1ncnn1CC`: the cytotoxicity at 10 µM was 10.2%.

For the compound `Cc1ccc(Cl)c(CN2CCC(c3nccn3C(C)C)CC2)c1F`, the cytotoxicity at 10 µM came out at 4.8%.

As for `CCc1ncc2c(n1)CN(C(=O)COC)C2`, the cytotoxicity at 10 µM is -19.4%.

Consider `CNc1nc(C(=O)N2CCCC(c3nccn3CC3CCC3)C2)cs1` (stereo not given), for which the cytotoxicity at 10 µM is -16.7%.

For `CNS(=O)(=O)c1ccc(C)c(C(=O)NCCNc2ncccn2)c1`, the cytotoxicity at 10 µM was -1.87%.

As for `COc1c(CNCCC(=O)NC2CCCCC2)c(C(C)C)nn1C`, the cytotoxicity at 10 µM was -10.4%.

In the case of `COc1cc(NC(=O)CCn2nc(-c3cccs3)oc2=O)cc(OC)c1`, the cytotoxicity at 10 µM was 2.9%.

Regarding `COc1ncccc1CNC(=O)c1cnc(C)cn1`, the cytotoxicity at 10 µM is -4.69%.

As to `COCCN(Cc1nc2c(cnn2C)c(=O)[nH]1)C(C)COC` (stereo not given), the cytotoxicity at 10 µM is -4.6%.

`Cc1cc(CN2CCN(C(=O)NCc3ccoc3)CC2)no1`: the cytotoxicity at 10 µM is -22.5%.

As for `Cc1noc(C)c1CN1CCOC(CNc2cccnn2)C1` (stereo not given), the cytotoxicity at 10 µM was -19%.

In the case of `Cc1noc(CCCC(=O)NCC2CCS(=O)(=O)C2)n1` (stereo not given), the cytotoxicity at 10 µM is -16.4%.

Consider `CN(C)c1cc(CNC(=O)c2ccc(F)cc2)ccn1`, for which the cytotoxicity at 10 µM was -22.9%.

In the case of `OCC1CCCN1c1cc(NCc2cccnc2)ncn1` (stereo not given), the cytotoxicity at 10 µM is -16.6%.

Consider `Cc1ncsc1CNC(=O)N(CCCO)C1CCc2ccccc21` (stereo not given), for which the cytotoxicity at 10 µM was -9.99%.

Take `COc1cccc(C(=O)NC(CC(=O)O)c2cccs2)c1OC` (stereo not given): the cytotoxicity at 10 µM is -8.66%.

As to `Cn1nc2c(cc1=O)CN(CCN1CCCC1=O)CC2`, the cytotoxicity at 10 µM is -31.1%.

As for `COc1cccc(C(=O)N2CCCCC2c2nccs2)c1OC` (stereo not given), the cytotoxicity at 10 µM is -14.4%.

`CC(C)Oc1ncccc1CNC(=O)c1ccc(=O)[nH]n1`: the cytotoxicity at 10 µM is -23.8%.

Take `CCc1ccc(S(=O)(=O)Nc2c(C)cccc2C(=O)O)s1`: the cytotoxicity at 10 µM is -15.9%.

For `CC(C)c1noc(CCCC(=O)NC2CCS(=O)(=O)C2)n1` (stereo not given), the cytotoxicity at 10 µM worked out at 4.67%.

On to `CC(C)c1nnc2n1CCN(C(=O)c1ccc3cc[nH]c3c1)C2`, for which the cytotoxicity at 10 µM came out at 4.02%.

In the case of `O=C(c1ccccc1-n1cccn1)N1CCCN(c2cccnn2)CC1`, the cytotoxicity at 10 µM came out at 7.03%.

Regarding `Cc1noc([C@@H]2C[C@H]3CN(CC4CCOCC4)C[C@H]3O2)n1`, the cytotoxicity at 10 µM was -137%.

Turning to `CNC(=O)C1Cn2ccnc2C2(CCN(C(=O)c3ccoc3C)CC2)O1` (stereo not given), the cytotoxicity at 10 µM is -157%.

On to `O=C1COC2(CCN(Cc3ccc(F)cc3)CC2)CN1`, for which the cytotoxicity at 10 µM was -25.7%.

For the compound `CC(C)Nc1ccc2nc(C3CCN(C(C)C)CC3)nn2c1`, the cytotoxicity at 10 µM was -20.4%.

Consider `Cc1cccc(CN2C[C@@H]3OCCN(S(=O)(=O)N(C)C)[C@@H]3C2)c1`, for which the cytotoxicity at 10 µM is -12.4%.

As for `CS(=O)(=O)N1C[C@H]2CC[C@@H](C1)N(C(=O)Cn1ccc3ccccc31)C2`, the cytotoxicity at 10 µM is -1.38%.
